Assay results gathered from unrelated publications.
Each line is one published result; the experiments were not run side by side.
PADI3: Protein-arginine deiminase type-3 (PADI3, Homo sapiens, UniProt Q9ULW8)
RIPK1: Receptor-interacting serine/threonine-protein kinase 1 (RIPK1, Homo sapiens, UniProt Q13546)
GAK: Cyclin-G-associated kinase (GAK, Homo sapiens, UniProt O14976)
AMY2: Pancreatic alpha-amylase (AMY2, Sus scrofa, UniProt P00690)
KRAS G12C: GTPase KRas (KRAS, Homo sapiens, UniProt P01116, G12C)
EIF2AK3: Eukaryotic translation initiation factor 2-alpha kinase 3 (EIF2AK3, Homo sapiens, UniProt Q9NZJ5)
Maoa: Amine oxidase [flavin-containing] A (Maoa, Rattus norvegicus, UniProt P21396)

N=C(CCl)NCCC[C@H](NC(=O)c1ccc(-c2ccccc2)cc1)c1nn[nH]n1 — kinact/KI (PADI3; enzyme activity, inhibitor): 131 M⁻¹ s⁻¹
COc1cc(Cl)c(C(=O)N[C@@H](CN[C@H]2CC[C@@H](N)CC2)Cc2ccc(C#N)cc2)cc1-c1ccc(CN[C@H](C)c2ccc(C)cc2)o1 — remaining activity (RIPK1; enzyme activity, inhibitor; 1 µM): 96%
FC(F)(F)c1ccc2nccc(Nc3cccc(Br)c3)c2c1 — ΔTm (GAK; thermal stability, DSF; 10 µM): 3.8 °C
Cc1noc(NS(=O)(=O)c2ccc(N=NN(C)O)cc2)c1C — inhibition (AMY2; enzyme activity, inhibitor; 20 µg/mL): 21.1%
COc1cc(C=CC(=O)CC(c2ccc(N(C)C)cc2)n2ccnc2)ccc1O (stereo not drawn) — inhibition (AMY2; enzyme activity, inhibitor, absorbance; 2.5 µg/mL): 67.3%
FC(F)(F)c1cccc(Nc2ccnc3ccc(C(F)(F)F)cc23)c1 — ΔTm (GAK; thermal stability, DSF; 10 µM): 1.3 °C
Cc1cccc(N(O)N=Nc2ccc(S(=O)(=O)Nc3nccs3)cc2)c1 — inhibition (AMY2; enzyme activity, inhibitor; 60 µg/mL): 21.1%
COc1cc(C=Cc2cc(-c3ccc(N(C)C)cc3)nc(O)n2)ccc1O — inhibition (AMY2; enzyme activity, inhibitor, absorbance; 10 µg/mL): 82.6%
C[C@H]1O[C@H](O[C@H]2[C@H](O)[C@@H](O)[C@@H](O[C@H]3[C@H](O)[C@@H](O)C(O)O[C@@H]3CO)O[C@@H]2CO)[C@H](O)[C@@H](O)[C@@H]1N[C@H]1C=C(CO)[C@@H](O)[C@H](O)[C@H]1O (stereo partly drawn) — inhibition (AMY2; enzyme activity, inhibitor; 10 µg/mL): 23.1%
CC(C)(C)n1nnc([C@H](CCCNC(=N)CCl)NC(=O)c2ccccc2)n1 — kinact/KI (PADI3; enzyme activity, inhibitor): 7.67 M⁻¹ s⁻¹
CCCN(O)N=Nc1ccc(S(=O)(=O)Nc2cc(C)on2)cc1 — inhibition (AMY2; enzyme activity, inhibitor; 20 µg/mL): 10.5%
CC(C)(C)n1nnc([C@H](CCCNC(=N)CF)NC(=O)c2ccccc2C(=O)O)n1 — kinact/KI (PADI3; enzyme activity, inhibitor): 261 M⁻¹ s⁻¹
CCCN(O)N=Nc1ccc(S(=O)(=O)Nc2onc(C)c2C)cc1 — inhibition (AMY2; enzyme activity, inhibitor; 20 µg/mL): 26.3%
Nc1ncnc2occ(-c3ccc(NC(=O)Nc4cc(C(F)(F)F)ccc4F)cc3)c12 — remaining signal (Cyclin-dependent kinase 4, with cyclin D1 (CDK4, Homo sapiens, UniProt P11802); cell-free assay, inhibitor; 20 µM): 17%
C[C@@H]1CN(c2ccc3ncc(-c4ccc5[nH]nc(C6CC6)c5c4)n3n2)C[C@H](C)O1 — remaining binding (Cyclin-dependent kinase 19 (CDK19, Homo sapiens, UniProt Q9BWU1); binding, competition with immobilised ligand; 50 nM): 90%
C=CC(=O)Nc1cccc(-c2noc([C@@]3(C)CCCc4sc(N)c(C#N)c43)n2)c1 — kinact (KRAS G12C; cell-free assay, inhibitor): 0.000306 s⁻¹
COc1cc(C=CC(=O)CC(c2ccc([N+](=O)[O-])cc2)n2ccnc2)ccc1O (stereo not drawn) — inhibition (AMY2; enzyme activity, inhibitor, absorbance; 2.5 µg/mL): 62.6%
Cc1ccc(C(=O)Nc2ccc(CN3CCN(C)CC3)c(C(F)(F)F)c2)cc1C#Cc1cnc2cccnn12 — remaining activity (RIPK1; enzyme activity, inhibitor; 23.5 nM): 86%
Cc1cc(NS(=O)(=O)c2ccc(N=NN(C)O)cc2)no1 — inhibition (AMY2; enzyme activity, inhibitor; 20 µg/mL): 10.5%
N=C(CF)NCCC[C@H](NC(=O)c1ccccc1)c1nn[nH]n1 — kinact/KI (PADI3; enzyme activity, inhibitor): 7.25 M⁻¹ s⁻¹
O=C1OC[C@H]2OC(O)[C@H](O)[C@@H](O)[C@@H]2OC(=O)c2cc(O)c(O)c(O)c2-c2c(O)c(O)c3oc(=O)c4c(c(O)c(O)c5oc(=O)c2c3c54)-c2c1cc(O)c(O)c2O (mixture of isomers) — IC90 (Genome polyprotein, protease (Hepatitis C virus genotype 1b, UniProt Q9WMX2); enzyme activity, inhibitor, fluorescence): ~1 µM
CC/C(=N\NC(=O)NCc1cccc(O)c1)c1ccc(O)c(C)c1O — inhibition (Fibroblast growth factor receptor 3 (FGFR3, Homo sapiens, UniProt P22607, K650E); enzyme activity, inhibitor; 0.1 µM): 1.3%
FC(F)(F)c1ccc2nccc(Nc3ccc4c(c3)OCCO4)c2c1 — ΔTm (GAK; thermal stability, DSF; 10 µM): 1.5 °C
C=CC(=O)Nc1ccc(-c2noc([C@@]3(C)CCCc4sc(N)c(C#N)c43)n2)cc1 — kinact (KRAS G12C; cell-free assay): 0.00011 s⁻¹
CS(=O)(=O)c1ccc(Nc2ccnc3ccc(C(F)(F)F)cc23)cc1 — ΔTm (GAK; thermal stability, DSF; 10 µM): 0.2 °C
N=C(CCl)NCCC[C@H](NC(=O)c1ccccc1C(=O)O)c1nn[nH]n1 — kinact/KI (PADI3; enzyme activity, inhibitor): 207 M⁻¹ s⁻¹
COc1ccc(Nc2ncnc3ccc(C(F)(F)F)cc23)cc1 — ΔTm (GAK; thermal stability, DSF; 10 µM): 0.3 °C
FC(F)(F)Oc1cccc(-c2cnc3ccc(-c4ccncc4)nn23)c1 — activity vs control (EIF2AK3; enzyme activity, inhibitor, radiometric; 5 µM): 67%
CC(C)(C)n1nnc([C@H](CCCNC(=N)CF)NC(=O)c2ccccc2)n1 — kinact/KI (PADI3; enzyme activity, inhibitor): 8.67 M⁻¹ s⁻¹
COc1cc(Nc2cnc(C#N)c(O[C@H](C)CN(C)C)n2)ncc1-c1cnn(C)c1 — remaining activity (EIF2AK3; enzyme activity, inhibitor, radiometric; 10 µM): 93%
CS(=O)(=O)c1cccc(Nc2ccnc3ccc(C(F)(F)F)cc23)c1 — ΔTm (GAK; thermal stability, DSF; 10 µM): 0.3 °C
Cn1c2c(c3ccc(Cl)c(Cl)c31)C(C#N)C1(CCNCC1)NC2=O (racemic) — ΔTm (Serine/threonine-protein kinase DCLK1 (DCLK1, Homo sapiens, UniProt O15075); thermal stability, DSF; 10 µM): 0.9 °C
COc1ccc(CN)cc1 — Km (Maoa; enzyme activity, substrate; pH 7.5): 80 µM
COc1cc(Nc2ccnc3ccc(C(C)(C)C)cc23)cc(OC)c1OC — ΔTm (GAK; thermal stability, DSF; 10 µM): 5.2 °C
CCCOc1ccc(OC)c(F)c1C(=O)c1ccc(C(=O)N[C@@H]2CNC[C@H]2NC(=O)c2ccc3[nH]ncc3c2)cc1 — remaining activity (Serine/threonine-protein kinase MRCK beta (CDC42BPB, Homo sapiens, UniProt Q9Y5S2); enzyme activity, inhibitor; 0.75 µM): 7%
CCN(O)N=Nc1ccc(S(=O)(=O)Nc2cc(C)on2)cc1 — inhibition (AMY2; enzyme activity, inhibitor; 120 µg/mL): 42.1%
COc1cc2nccc(Nc3cccc(C(C)=O)c3)c2cc1OC — ΔTm (GAK; thermal stability, DSF; 10 µM): 1.3 °C
Cc1ccc(N(O)N=Nc2ccc(S(=O)(=O)Nc3cc(C)on3)cc2)cc1 — inhibition (AMY2; enzyme activity, inhibitor; 60 µg/mL): 26.3%
NCc1ccc(C(F)(F)F)cc1 — Km (Maoa; enzyme activity, substrate; pH 7.5): 194 µM
